Measured values reported in ChEMBL document CHEMBL1156138, “Identification of novel agonists of the integrin CD11b/CD18” (Bioorg Med Chem Lett, 2009).

Target: Integrin alpha-M/beta-2 (Homo sapiens, UniProt P05107+P11215)
Test: Agonist activity at CD11b/CD18 expressed in K562 cells assessed as increase in cell adhesion to fibrinogen
Format: functional, cell-based
Settings: k562; call rule not given here
In short: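 K562 cells stably transfected with wild-type CD11b/CD18 were tested for compound-induced adhesion to immobilized fibrinogen. The assay was a no-wash cell-adhesion format in TBS containing 1 mM each Ca2+ and Mg2+. Compounds were tested over a range of concentrations. EC50 was taken as the concentration giving a 50% increase in cell adhesion.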

Integrin alpha-M/beta-2, sequence (P05107 23-769 limits assumed, other chains not shown): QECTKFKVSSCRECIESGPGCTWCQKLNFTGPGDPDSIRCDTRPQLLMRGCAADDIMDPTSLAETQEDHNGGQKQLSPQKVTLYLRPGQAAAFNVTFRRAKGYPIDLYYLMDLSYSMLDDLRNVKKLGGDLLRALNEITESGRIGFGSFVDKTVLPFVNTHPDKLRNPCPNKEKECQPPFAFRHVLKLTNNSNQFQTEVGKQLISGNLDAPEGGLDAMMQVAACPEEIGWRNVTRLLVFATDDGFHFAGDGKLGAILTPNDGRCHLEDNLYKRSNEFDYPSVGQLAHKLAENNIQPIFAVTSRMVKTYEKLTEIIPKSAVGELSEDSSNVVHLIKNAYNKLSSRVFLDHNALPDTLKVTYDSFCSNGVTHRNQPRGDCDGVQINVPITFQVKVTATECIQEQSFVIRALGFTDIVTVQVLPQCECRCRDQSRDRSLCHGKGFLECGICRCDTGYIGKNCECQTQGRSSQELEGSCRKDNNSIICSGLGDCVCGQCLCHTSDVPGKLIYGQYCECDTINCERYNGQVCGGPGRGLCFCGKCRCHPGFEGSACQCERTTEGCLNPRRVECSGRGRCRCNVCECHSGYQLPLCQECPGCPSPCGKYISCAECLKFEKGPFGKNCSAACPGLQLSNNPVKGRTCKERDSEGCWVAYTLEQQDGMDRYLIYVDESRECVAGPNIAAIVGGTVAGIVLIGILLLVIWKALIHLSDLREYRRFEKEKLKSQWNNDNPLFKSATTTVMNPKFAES

Question: For `O=C(CN1C(=O)S/C(=C\c2ccc(-c3ccc(Cl)cc3Cl)o2)C1=O)Nc1ccccc1F`, which EC50 is on record?
Answer: Not Active

Question: With `COC(=O)C(C)N1C(=O)S/C(=C\c2ccc(-c3ccc(Cl)cc3Cl)o2)C1=O` (configuration not stated) as the molecule, how does the EC50 read?
Answer: Not Active

Question: For `COC(=O)CN1C(=O)S/C(=C\c2ccc(-c3ccc(C(=O)O)cc3)o2)C1=O`, which EC50 is on record?
Answer: Not Active

Question: With `NS(=O)(=O)c1ccc(N2C(=O)S/C(=C\c3ccc(Cc4ccccc4)o3)C2=O)cc1` as the molecule, how does the EC50 read?
Answer: Not Active

Question: For `Cc1ccc(/C=C2\SC(=O)N(C)C2=O)o1`, which EC50 is on record?
Answer: Not Active

Question: For `CCOC(=O)CN1C(=O)S/C(=C\c2ccc(N3CCOCC3)o2)C1=O`, which EC50 is on record?
Answer: Not Active

Question: With `CCOC(=O)CN1C(=O)S/C(=C\c2ccc(-c3ccc(C(=O)O)cc3C)o2)C1=O` as the molecule, how does the EC50 read?
Answer: Not Active

Question: With `COC(=O)CN1C(=O)S/C(=C\c2ccc(Sc3ccccc3)o2)C1=O` as the molecule, how does the EC50 read?
Answer: Not Active

Question: With `CCCN1C(=O)S/C(=C\c2ccc(-c3ccc(Cl)cc3Cl)o2)C1=O` as the molecule, how does the EC50 read?
Answer: Not Active

Same assay, conditions: read-out: EC50

Question: Which EC50 does the source give for `CCOC(=O)CN1C(=O)S/C(=C\c2ccc(-c3ccc(Cl)cc3Cl)o2)C1=O` here?
Answer: 13.6 µM

Question: For `CCOC(=O)CN1C(=O)S/C(=C\c2ccc(-c3ccccc3)o2)C1=O`, which EC50 is on record?
Answer: 10.5 µM

Question: For `O=C1S/C(=C\c2ccc(-c3ccc(Cl)cc3Cl)o2)C(=O)N1c1ccccc1`, which EC50 is on record?
Answer: > 50 µM

Question: With `CCOC(=O)CN1C(=O)S/C(=C\c2ccc(-c3cc(C(=O)O)ccc3Cl)o2)C1=O` as the molecule, how does the EC50 read?
Answer: 40.9 µM

Question: For `Cc1ccc(C(=O)CN2C(=O)S/C(=C\c3ccc(-c4ccc(Cl)cc4)o3)C2=O)cc1`, which EC50 is on record?
Answer: > 50 µM

Question: For `CCOC(=O)CN1C(=O)S/C(=C\c2ccc(-c3ccc(Cl)c(C(=O)O)c3)o2)C1=O`, which EC50 is on record?
Answer: > 50 µM

Question: With `CCOC(=O)CN1C(=O)S/C(=C\c2ccc(N3CCCC3)o2)C1=O` as the molecule, how does the EC50 read?
Answer: 23.2 µM

Question: Which EC50 does the source give for `O=C(CN1C(=O)S/C(=C\c2ccc(-c3ccc(Cl)cc3Cl)o2)C1=O)c1ccccc1` here?
Answer: 35.6 µM

Question: Which EC50 does the source give for `Cc1cccc(NC(=O)CN2C(=O)S/C(=C\c3ccc(-c4ccccc4)o3)C2=O)c1` here?
Answer: 22.3 µM

Question: With `CCOC(=O)CN1C(=O)S/C(=C\c2ccc(-c3ccc(Br)cc3)o2)C1=O` as the molecule, how does the EC50 read?
Answer: 40.4 µM

Question: For `CCOC(=O)CN1C(=O)S/C(=C\c2ccc(-c3ccc(C)cc3Br)o2)C1=O`, which EC50 is on record?
Answer: 18.6 µM

Question: For `Cc1cccc(NC(=O)CN2C(=O)/C(=C/c3ccc(Cc4ccco4)o3)SC2=S)c1`, which EC50 is on record?
Answer: 18 µM

System: not listed separately
Test: Selectivity ratio for CD11b/CD18 over CD11a/CD18
Settings: not given

Question: For `CCOC(=O)CN1C(=O)S/C(=C\c2ccc(-c3ccc(Cl)cc3Cl)o2)C1=O`, which Ratio is on record?
Answer: 2
